From ChEMBL document CHEMBL1123333, “Synthesis and antiviral activity of certain nucleoside 5'-phosphonoformate derivatives” (1986) come the findings set out here.

Assay [1] relates to Vero. In words: Maximum tolerated concentration (MTC), the lowest concentration that produced microscopically evident toxicity to confluent vero cells. The format is functional, Chlorocebus sabaeus. An outline of the steps: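 Uninfected confluent Vero monolayers in DMEM with 10% newborn bovine serum, single well per concentration, exposed to compound at final 5.0–5000 μM (0.5-log steps) for 72 h at 37 °C, 5% CO2. Cytotoxicity was any microscopic change in morphology or monolayer density from lysis, rounding or detachment. MTC = lowest concentration showing such change.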

The test system of assay [2] is Vero. Put plainly: Compound was tested for antiviral activity against Herpes simplex virus type 1 (HF). The format is functional. As to conditions: Chlorocebus sabaeus, read-out: ED50 (the source's name).
Assay [3] has as its system Vero. In words: Compound was tested for antiviral activity against Herpes simplex virus type 1(KOS). It counts as functional. As to conditions: Chlorocebus sabaeus, read-out: ED50 (the source's name).
Assay [4] relates to Vero. In words: Compound was tested for antiviral activity against Herpes simplex virus type 2 (MS). It counts as functional. As to conditions: Chlorocebus sabaeus, read-out: ED50 (the source's name).
For assay [5], the system named is Vero. Put plainly: Compound was tested for antiviral activity against Herpes simplex virus type 2 of strain 333. It counts as functional. To be noted: Chlorocebus sabaeus, read-out: ED50 (the source's name).
Assay [6] has as its system Vero. In words: Compound was tested for antiviral activity against measles virus. The format is functional. As to conditions: Chlorocebus sabaeus, read-out: ED50 (the source's name).
The test system of assay [7] is Vero. In words: Compound was tested for antiviral activity against para 3. The format is functional. To be noted: Chlorocebus sabaeus, read-out: ED50 (the source's name).
The test system of assay [8] is Vero. In words: Virus rating against Herpes simplex virus type 2 of strain 333. It counts as functional, Chlorocebus sabaeus. An outline of the steps:
(§1)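 Virus-infected confluent Vero cells treated with compound in seven 0.5-log steps (final 5.0–5000 μM) after 30-min adsorption at 37 °C, duplicate wells per concentration. CPE scored microscopically 0 (normal) to 4 (complete destruction) after 72 h at 37 °C, 5% CO2.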

In assay [9] the test system is Vero. Put plainly: Virus rating against Herpes simplex virus type 2 of strain MS. The format is functional, Chlorocebus sabaeus. An outline of the steps:
as §1

In assay [10] the test system is Vero. Put plainly: Virus rating against Herpes simplex virus type 1 of strain HF. The format is functional, Chlorocebus sabaeus. The gist of the method: as §1
For assay [11], the system named is Vero. Put plainly: Virus rating against Herpes simplex virus type 1 of strain KOS. It counts as functional, Chlorocebus sabaeus. An outline of the steps: as §1
Assay [12] relates to Vero. In words: Virus rating against measles virus. It counts as functional, Chlorocebus sabaeus. An outline of the steps:
as §1

In assay [13] the test system is Vero. Put plainly: Virus rating against para 3. The format is functional, Chlorocebus sabaeus. An outline of the steps:
as §1

In assay [14] the test system is Vero. Put plainly: Virus rating against vaccinia. It counts as functional, Chlorocebus sabaeus. An outline of the steps: as §1
The test system of assay [15] is Vero. Put plainly: Compound was tested for antiviral activity against vaccinia. It counts as functional. As to conditions: Chlorocebus sabaeus, read-out: ED50 (the source's name).
In assay [16] the test system is Vero. In words: Virus rating against Herpes simplex virus type 1 of strainHF. The format is functional, Chlorocebus sabaeus. An outline of the steps: as §1

In turn, `CCOC(=O)P(=O)(O)OC[C@H]1OC(n2cnc3c(O)nc(N)nc32)[C@H](O)[C@@H]1O` (stereo partly specified) returned an MTC in the assay with Vero [1] of more than 5000 µM. For the same compound, the EC50 in the assay with Vero [2] is more than 5000 µM; in the assay with Vero [3] it was more than 5000 µM; with Vero [4] it was 820 µM; with Vero [5], 600 µM; in the assay with Vero [6], 500 µM; in the assay on Vero [7], more than 5000 µM. The EC50 in the assay on Vero [15] is more than 5000 µM. For the same compound, the VR in the assay with Vero [8] was found to be 1.02; with Vero [9], 0.9; in the assay on Vero [10], 0.22; in the assay on Vero [11], 0; with Vero [12] it was 0.68; in the assay with Vero [13], 0.1. This compound also gave a VR with Vero [14] of 0.

For the compound `Nc1ncnc2c1ncn2C1O[C@H](COP(=O)(O)C(=O)O)[C@@H](O)[C@H]1O` (stereo partly specified), the MTC in the assay with Vero [1] was more than 5000 µM. Further, the EC50 in the assay on Vero [2] was more than 5000 µM; in the assay with Vero [3], more than 5000 µM; in the assay on Vero [4] it was 360 µM; in the assay on Vero [5] it was 1600 µM; in the assay on Vero [6] it was 3000 µM; with Vero [7], more than 5000 µM. Besides, in the assay on Vero [15], the EC50 was determined as 740 µM. The VR in the assay on Vero [8] came out at 0.7; in the assay on Vero [9] it was 1.15; in the assay with Vero [11], 0; in the assay on Vero [16], 0.18; in the assay with Vero [12], 0.38; in the assay with Vero [13], 0. The compound further had a VR in the assay on Vero [14] of 0.65.

Turning to `O=C([O-])P(=O)([O-])[O-].[Na+].[Na+].[Na+]` [FOSCARNET SODIUM], in the assay on Vero [1], the MTC was more than 5000 µM. The EC50 in the assay with Vero [2] was 230 µM; with Vero [3], 170 µM; in the assay on Vero [4], 89 µM; in the assay with Vero [5], 20 µM; with Vero [6], more than 5000 µM; with Vero [7], 5000 µM. In the assay with Vero [15], the EC50 was more than 5000 µM. In addition, the VR in the assay on Vero [8] is on record as 2.08; with Vero [9], 1.74; in the assay with Vero [11], 1.37; in the assay with Vero [16] it was 1.3; with Vero [12] it was 0; in the assay on Vero [13] it was 0.4. Besides, in the assay on Vero [14], the VR is listed as 0.1.

`NC(=O)P(=O)(O)OC[C@H]1OC(n2cnc3c(N)ncnc32)[C@H](O)[C@@H]1O` (stereo partly specified) came in with an MTC in the assay with Vero [1] of more than 5000 µM. Besides, the EC50 is more than 5000 µM in the assay with Vero [2]; more than 5000 µM with Vero [3]; 830 µM in the assay with Vero [4]; 440 µM with Vero [5]; 2800 µM in the assay with Vero [6]; more than 5000 µM with Vero [7]. Besides, the EC50 in the assay on Vero [15] is more than 5000 µM. For the same compound, the VR in the assay with Vero [8] is reported as 1.24; in the assay on Vero [9] it was 1; in the assay on Vero [11] it was 0; in the assay with Vero [16] it was 0.28; with Vero [12] it was 0.45; with Vero [13], 0.1. The VR in the assay with Vero [14] amounted to 0.

Compound `Nc1ncnc2c1ncn2[C@H]1C[C@H](O)[C@@H](COP(=O)(O)C(=O)O)O1` gave an MTC with Vero [1] of more than 5000 µM. Moreover, the EC50 in the assay on Vero [2] is 730 µM; in the assay with Vero [3], 1800 µM; in the assay on Vero [4] it was 40 µM; in the assay on Vero [5] it was 54 µM; in the assay with Vero [6] it was 900 µM; in the assay with Vero [15], more than 5000 µM. Moreover, the VR with Vero [8] stood at 1.77; in the assay on Vero [9], 1.85; with Vero [11], 0.65; with Vero [16], 1.08; with Vero [12], 0.7; in the assay with Vero [14], 0.

On to `Nc1nc(O)c2ncn(C3O[C@H](COP(=O)(O)C(=O)O)[C@@H](O)[C@H]3O)c2n1` (stereo partly specified), for which the MTC in the assay on Vero [1] is more than 5000 µM. Moreover, the EC50 in the assay with Vero [2] is more than 5000 µM; in the assay with Vero [3], more than 5000 µM; with Vero [4] it was more than 5000 µM; in the assay with Vero [5] it was more than 5000 µM; with Vero [6] it was 330 µM; in the assay with Vero [7], more than 5000 µM. The EC50 in the assay with Vero [15] was more than 5000 µM. Besides, the VR with Vero [8] was found to be 0.22; in the assay with Vero [9], 0.18; with Vero [11], 0; in the assay with Vero [16], 0.2; with Vero [12] it was 0.62; in the assay on Vero [13], 0.1. Also, the VR in the assay with Vero [14] was determined as 0.

Turning to `CCOC(=O)P(=O)(O)OC[C@H]1OC(n2cnc3c(N)ncnc32)[C@H](O)[C@@H]1O` (stereo partly specified), in the assay with Vero [1], the MTC is more than 5000 µM. The EC50 in the assay on Vero [2] is more than 5000 µM; with Vero [3], more than 5000 µM; with Vero [4], 820 µM; in the assay with Vero [5], 1000 µM; with Vero [6], more than 5000 µM; with Vero [7] it was more than 5000 µM. Besides, the EC50 in the assay on Vero [15] is more than 5000 µM. The VR turned out to be 0.72 with Vero [8]; 1.12 with Vero [9]; 0 in the assay on Vero [11]; 0.3 with Vero [16]; 0 with Vero [13]; 0.23 with Vero [14].

For `Nc1nc(O)c2ncn([C@H]3C[C@H](O)[C@@H](COP(=O)(O)C(=O)O)O3)c2n1`, the MTC in the assay with Vero [1] was 5000 µM. Besides, the EC50 in the assay with Vero [2] is more than 5000 µM; with Vero [3], more than 5000 µM; in the assay with Vero [4], 350 µM; in the assay with Vero [5], 230 µM; with Vero [6] it was more than 5000 µM; in the assay on Vero [15], more than 5000 µM. The VR was 1.26 in the assay with Vero [8]; 1.18 in the assay with Vero [9]; 0.1 in the assay on Vero [11]; 0.22 in the assay on Vero [16]; 0.1 in the assay with Vero [12]; 0.25 in the assay on Vero [13]. The compound further registered a VR with Vero [14] of 0.

Consider `NC(=O)P(=O)(O)OC[C@H]1OC(n2cnc3c(O)nc(N)nc32)[C@H](O)[C@@H]1O` (stereo partly specified), for which the MTC in the assay with Vero [1] was more than 5000 µM. In addition, the EC50 with Vero [2] is more than 5000 µM; with Vero [3], more than 5000 µM; with Vero [4], 970 µM; with Vero [5], 300 µM; in the assay on Vero [6], 900 µM; with Vero [7], more than 5000 µM. Further, in the assay with Vero [15], the EC50 was more than 5000 µM. In addition, the VR with Vero [8] was 1.16; with Vero [9] it was 0.91; in the assay with Vero [11], 0; in the assay with Vero [16], 0; with Vero [12] it was 0.7; in the assay on Vero [13], 0.1. In the assay with Vero [14], the VR is reported as 0.
